Source: ChEMBL document CHEMBL2176894, “Cyanobacterial peptides as a prototype for the design of potent β-secretase inhibitors and the development of selective chemical probes for other aspartic proteases” (J Med Chem, 2012)
Activity calls are given as the source filed them. The rule behind the calls is not given here. Starred links: 1 amine or outer side, 2 acyl side, 3 side chain; linkers in the order of their positions; H or OH if unused. Non-standard residues stand in square brackets, D forms with d. Residues, ends and D or L forms follow the SMILES beside them. Ahppa(3S,4S) = O=C(C[C@H](O)[C@H](Cc1ccccc1)N[*:1])[*:2]; dNMeF = CN[C@H](Cc1ccccc1)C(=O)O; NMeQ = CN[C@@H](CCC(N)=O)C(=O)O; Lac = C[C@H](O)C(=O)O

Assays:
Cathepsin E = molecular target: T1, Cathepsin E (Homo sapiens, UniProt P14091); assay: Inhibition of cathepsin E by fluorescence assay
T1 sequence (P14091 whole entry): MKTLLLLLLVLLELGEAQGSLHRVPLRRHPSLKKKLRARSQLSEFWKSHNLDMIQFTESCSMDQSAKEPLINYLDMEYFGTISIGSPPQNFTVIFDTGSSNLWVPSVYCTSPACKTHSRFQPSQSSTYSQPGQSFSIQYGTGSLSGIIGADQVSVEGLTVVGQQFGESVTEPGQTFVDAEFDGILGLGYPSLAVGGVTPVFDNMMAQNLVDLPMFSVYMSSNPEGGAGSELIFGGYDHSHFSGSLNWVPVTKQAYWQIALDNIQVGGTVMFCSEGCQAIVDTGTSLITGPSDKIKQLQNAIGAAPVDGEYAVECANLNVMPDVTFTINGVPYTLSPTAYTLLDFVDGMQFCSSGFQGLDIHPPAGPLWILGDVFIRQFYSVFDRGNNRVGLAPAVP

Beta-secretase 1 [1] = molecular target: T2, Beta-secretase 1 (Homo sapiens, UniProt P56817); conditions: H4, at 10 µM
T2 sequence (P56817 whole entry): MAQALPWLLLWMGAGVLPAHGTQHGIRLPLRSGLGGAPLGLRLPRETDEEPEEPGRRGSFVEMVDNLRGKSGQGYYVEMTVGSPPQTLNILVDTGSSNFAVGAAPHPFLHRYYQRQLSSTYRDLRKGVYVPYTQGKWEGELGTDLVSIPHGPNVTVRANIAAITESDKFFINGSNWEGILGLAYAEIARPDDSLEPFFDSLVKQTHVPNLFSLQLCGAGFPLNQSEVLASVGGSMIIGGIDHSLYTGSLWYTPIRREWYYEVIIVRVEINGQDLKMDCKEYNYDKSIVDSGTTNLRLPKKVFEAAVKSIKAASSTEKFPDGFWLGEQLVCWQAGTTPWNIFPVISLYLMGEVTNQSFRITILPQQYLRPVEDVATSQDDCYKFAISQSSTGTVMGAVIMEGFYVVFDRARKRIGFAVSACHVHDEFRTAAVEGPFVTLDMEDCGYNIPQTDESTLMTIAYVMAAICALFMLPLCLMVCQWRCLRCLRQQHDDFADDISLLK

Cathepsin D = Cathepsin D (Homo sapiens, UniProt P07339); assay: Inhibition of cathepsin D by fluorescence assay
Chain of Cathepsin D (P07339 65-162 limits assumed): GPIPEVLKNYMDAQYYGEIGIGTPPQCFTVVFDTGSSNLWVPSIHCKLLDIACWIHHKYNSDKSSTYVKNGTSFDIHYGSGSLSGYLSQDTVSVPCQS
Chain of Cathepsin D (P07339 169-412 limits assumed): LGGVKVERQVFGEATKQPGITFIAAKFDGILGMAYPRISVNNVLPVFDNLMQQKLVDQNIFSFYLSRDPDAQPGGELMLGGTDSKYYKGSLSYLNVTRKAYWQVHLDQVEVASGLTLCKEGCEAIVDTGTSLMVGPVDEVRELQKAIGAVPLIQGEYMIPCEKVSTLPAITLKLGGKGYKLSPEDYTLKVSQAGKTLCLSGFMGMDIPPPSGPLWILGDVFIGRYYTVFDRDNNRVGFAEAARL

Beta-secretase 1 [2] = molecular target: T2, Beta-secretase 1; assay: Inhibition of BACE1 by fluorescence assay
Serum [3] = assay: Stability in mouse serum by HPLC-MS method; type: ADME, cell-free
Outline: (§1)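 Compound (10 μL of 25 μg/mL) was incubated with 100 μL mouse serum at 37 °C for 0, 1, 2, 4, 8, 12 and 24 h. The reaction was quenched with EtOAc plus internal standard, shaken 5 min, centrifuged at 16000g, and the organic layer dried and taken up in MeOH. Parent and ester-hydrolysis acid were quantified by HPLC-MS MRM interpolation; n = 2.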

Mus musculus = assay: Reduction in […] in CF1 mouse at 30 mg/kg, ip measured 3 hrs post dose by sandwich ELISA; type: functional, organism-based; parameters: dose 30 mg/kg
Serum [4] = assay: Drug metabolism in mouse serum assessed as ester hydrolysis mediated formation of metabolites by HPLC-MS method; type: ADME, cell-free; outline: as §1
Nucleic Acid = assay: Ratio of drug level in CF1 mouse brain to IC50 for inhibition of BACE1-mediated Abeta40/Abeta42 production in CHO 2B7 cells expressing wild type APP695; type: cell-based
Outline: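 CF-1 mice (8 weeks, 25−35 g) received 30 mg/kg i.p. in 5% DMSO/15% Solutol HS 15/10% EtOH/65% water and were killed 3 h post-dose. Cerebellum and cortex were homogenized in acetonitrile (1:10 w:v) with internal standard and quantified by HPLC-MS (MRM, negative ion). The cellular reference was CHO 2B7 (APP695 wt): 16 h treatment, 1% DMSO, secreted Aβ40/Aβ42 sandwich ELISA.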

H4 = assay: Inhibition of Alpha secretase expressed in human H4 cells assessed as reduction in C83 levels at 10 uM incubated for 16 hrs by immunoblot; type: cell-based
Outline: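 H4 cells (3 × 10⁵/well) adhered 4−6 h in DMEM/10% FCS at 37 °C, then were switched to serum-free Ultraculture containing compound at 10 μM final for 16 h. Cells were lysed in NP40/deoxycholate buffer, and protein was equalized by BCA. Lysates were run on 10−20% tricine gels and immunoblotted with antibody to the APP C-terminal 20 residues (1:2000); C99 and C83 were imaged on an infrared system.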

[5] = Drug metabolism in human H4 cells lysates assessed as ester hydrolysis mediated formation of metabolites by HPLC-MS method; type: ADME, cell-based, Lysate
Outline: (§2)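 H4 whole-cell lysate was diluted to 1 mg/mL protein in 0.1 M phosphate buffer, pH 7.4. Parent and acid hydrolysis product were extracted with EtOAc with internal standard. Quantitation was by HPLC-MS MRM against a calibration curve; n = 2.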

Beta-secretase 1 [6] = molecular target: T2, Beta-secretase 1; assay: Inhibition of BACE1 expressed in CHO 2B7 cells expressing wild type APP695 assessed as reduction in Abeta40/Abeta42 levels incubated for 16 hrs by sandwich ELISA; type: cell-based
Beta-secretase 1 [7] = molecular target: T2, Beta-secretase 1; assay: Inhibition of BACE1 expressed in human H4 cells assessed as reduction in CTF levels at 10 uM incubated for 16 hrs by immunoblot; type: cell-based
[8] = Stability in human H4 cells lysates by HPLC-MS method; type: ADME, cell-based, Lysate; outline: as §2
[9] = molecular target: Gamma-secretase (Homo sapiens) (UniProt Q96BI3+Q9NZ42+Q8WW43+P49768+Q92542+P49810); assay: Inhibition of gamma secretase expressed in human H4 cells expressing BRI-C99 fusion protein assessed as C99 fragment accumulation fragment at 10 uM incubated for 16 hrs in by immunoblot; type: cell-based
Outline: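 H4 cells overexpressing Bri-C99 (400000/well) were kept in Opti-MEM with 1% serum and treated 16 h with test compound (10 μM), LY411575 (100 nM) or BACE1 inhibitor IV (1 μM). Cells were lysed in TBS/1% Triton X-100 and run on a 12% bis-tris gel. Blots were probed with CT-20 antibody for furin-generated C99 and read on an infrared imager.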

Brain = assay: Drug concentration in CF1 mouse brain at 30 mg/kg, ip measured 3 hrs post dose by HPLC-MS method relative to compound plasma concentration; type: ADME, organism-based; parameters: dose 30 mg/kg, route intraperitoneal
Outline: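 CF-1 mice, 8 weeks old, 25−35 g, given 30 mg/kg i.p. in 5% DMSO/15% Solutol HS 15/10% EtOH/65% water; killed 3 h post-dose. Cerebellum and cortex homogenized in acetonitrile (1:10 w:v) containing internal standard, then re-extracted. Plasma was taken by cardiac puncture into K-EDTA. Levels were measured by HPLC-MS (MRM, negative ionization) and interpolated from a calibration curve.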

[10] = Permeability at 10 uM at pH 5.0 by PAMPA method; type: ADME; conditions: read-out: permeability
[11] = Permeability at 10 uM at pH 7.4 by PAMPA method; type: ADME; conditions: read-out: permeability
Outline: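 Filters were coated with BBB-1 lipid, with brain sink buffer in the acceptor. Plates were incubated 4 h at room temperature, humidified. Absorbance was read at 250−350 nm and Pe calculated. Triplicate; mean ± SD.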

Compound | IC50 (Cathepsin E) | inhibition (Beta-secretase 1 [1]) | IC50 (Cathepsin D) | IC50 (Beta-secretase 1 [2]) | inhibition [9] | inhibition (H4) | other results
COC(=O)[C@@H]1CCCN1C(=O)[C@@H](Cc1ccccc1)N(C)C(=O)[C@H](C)NC(=O)[C@H](CC(C)C)NC(=O)C[C@H](O)[C@H](Cc1ccccc1)NC(=O)c1cc(NS(C)(=O)=O)cc(C(=O)N[C@H](C)c2ccccc2)c1 | 210 nM | Active | 11.3 nM | 128 nM | inactive | inactive | Stability (Serum [3]): Stable; Activity (Mus musculus): inactive; Drug metabolism (Serum [4]): Active; Papp at 10 µM [10]: 10.7 ×10⁻⁶ cm/s; Papp at 10 µM [11]: 8.58 ×10⁻⁶ cm/s; Ratio (Nucleic Acid): 3; Drug metabolism [5]: Active; IC50 (Beta-secretase 1 [6]): 100 nM; inhibition (Beta-secretase 1 [7]): Active; Stability [8]: Stable; Drug uptake (Brain): 2.5%
COC(=O)[C@@H](Cc1ccccc1)N(C)C(=O)[C@H](C)NC(=O)[C@H](CC(C)C)NC(=O)C[C@H](O)[C@H](Cc1ccccc1)NC(C)=O | 1520 nM | – | 412 nM | > 10000 nM | – | – | –
COC(=O)[C@@H]1CCCN1C(=O)[C@@H](Cc1ccccc1)N(C)C(=O)[C@H](C)NC(=O)[C@H](CC(C)C)NC(=O)C[C@H](O)[C@H](Cc1ccccc1)NC(=O)[C@H](CCC(N)=O)N(C)C(=O)[C@@H](NC(=O)[C@H](C)O)C(C)C | – | – | – | – | inactive | – | –
COC(=O)[C@@H]1CCCN1C(=O)[C@H](Cc1ccccc1)N(C)C(=O)[C@@H](C)NC(=O)[C@H](CC(C)C)NC(=O)C[C@H](O)[C@H](Cc1ccccc1)NC(=O)[C@H](CCC(N)=O)N(C)C(=O)[C@@H](NC(=O)[C@H](C)O)C(C)C | 1710 nM | – | – | – | – | – | –

Continued by falling IC50 (Cathepsin E), values first:

IC50 (Cathepsin E) | inhibition (Beta-secretase 1 [1]) | IC50 (Cathepsin D) | IC50 (Beta-secretase 1 [2]) | inhibition [9] | Compound | inhibition (H4) | other results
58.2 nM | – | 17.3 nM | – | inactive | COC(=O)[C@@H]1CCCN1C(=O)[C@@H](Cc1ccccc1)N(C)C(=O)[C@H](C)NC(=O)[C@H](CC(C)C)NC(=O)C[C@H](O)[C@H](Cc1ccccc1)NC(=O)[C@H](CCC(N)=O)N(C)C(=O)[C@@H](N)C(C)C | inactive | –
51.9 nM | Active | 254 nM | 166 nM | – | CC(C)C[C@H](NC(=O)C[C@H](O)[C@H](Cc1ccccc1)NC(=O)[C@H](CCC(N)=O)N(C)C(=O)[C@@H](NC(=O)[C@H](C)O)C(C)C)C(=O)N[C@@H](C)C(=O)N(C)[C@H](Cc1ccccc1)C(=O)NC(C)C | – | –
37.5 nM | – | – | – | – | COC(=O)[C@@H]1CCCN1C(=O)[C@@H](Cc1ccccc1)N(C)C(=O)[C@H](C)NC(=O)[C@H](CC(C)C)NC(=O)C[C@H](O)[C@H](Cc1ccccc1)NC(=O)[C@H](CCC(N)=O)N(C)C(=O)[C@@H](NC(=O)[C@H](C)O)C(C)C [TASIAMIDE B] | – | –
36.4 nM | Active | 5.84 nM | – | inactive | COC(=O)[C@@H]1CCCN1C(=O)[C@@H](Cc1ccccc1)N(C)C(=O)[C@H](C)NC(=O)[C@H](CC(C)C)NC(=O)C[C@H](O)[C@H](Cc1ccccc1)NC(=O)c1cc(C(=O)N[C@H](C)c2ccccc2)cc(N(C)S(C)(=O)=O)c1 | inactive | Stability (Serum [3]): Stable; Activity (Mus musculus): Active; Drug metabolism (Serum [4]): Active; Ratio (Nucleic Acid): 20; Drug metabolism [5]: Active; IC50 (Beta-secretase 1 [6]): 10 nM; inhibition (Beta-secretase 1 [7]): Active; Stability [8]: Stable; Drug uptake (Brain): 5.8%
20.8 nM | Active | 54.1 nM | 73 nM | – | CC(C)C[C@H](NC(=O)C[C@H](O)[C@H](Cc1ccccc1)NC(=O)[C@H](CCC(N)=O)N(C)C(=O)[C@@H](NC(=O)[C@H](C)O)C(C)C)C(=O)N[C@@H](C)C(=O)N(C)[C@H](Cc1ccccc1)C(=O)O (H-[Lac]V[NMeQ][Ahppa(3S,4S)]LA[dNMeF]-OH) | – | –
1.92 nM | – | 0.126 nM | – | – | COC(=O)[C@@H]1CCCN1C(=O)[C@@H](Cc1ccccc1)N(C)C(=O)[C@H](C)NC(=O)[C@H](CC(C)C)NC(=O)C[C@H](O)[C@H](Cc1ccccc1)NC(=O)[C@H](CCC(N)=O)N(C)C(=O)[C@@H](NC(=O)OC(C)(C)C)C(C)C | – | –
